Published values from different studies.
Lines come from different studies, so protocols differ.
BMP2K: BMP-2-inducible protein kinase (BMP2K, Homo sapiens, UniProt Q9NSY1)
HTR2C: 5-hydroxytryptamine receptor 2C (HTR2C, Homo sapiens, UniProt P28335)
murC: UDP-N-acetylmuramate--L-alanine ligase (murC, Escherichia coli K-12, UniProt P17952)
CDC42BPG: Serine/threonine-protein kinase MRCK gamma (CDC42BPG, Homo sapiens, UniProt Q6DT37)
Trypanothione synthetase: Trypanothione synthetase (Trypanosoma cruzi, UniProt Q9GT49)
BRWD3: BRWD3 (Homo sapiens, UniProt Q6RI45)
Grm1: Metabotropic glutamate receptor 1 (Grm1, Rattus norvegicus, UniProt P23385)
MTNR1A: Melatonin receptor type 1A (MTNR1A, Homo sapiens, UniProt P48039)

Cc1nn(CC(F)(F)F)cc1Nc1ncc(C2CC2)c(NCCCNC(=O)C2CCC2)n1 — remaining activity (BMP2K; enzyme activity, inhibitor, radiometric; 1 µM): 73%
Oc1cccc(Nc2nc(-c3ccc(F)cc3F)cs2)c1 — inhibition (HTR2C; ligand displacement, radioligand; 10 µM): 17.4%
O=C(NCCCNc1nc(Nc2cccc(NC(=O)N3CCCC3)c2)ncc1C1CC1)C1CCC1 — remaining activity (BMP2K; enzyme activity, inhibitor, radiometric; 1 µM): 8%
N#Cc1ccc(COc2ccccc2C=NNS(=O)(=O)c2ccccc2[N+](=O)[O-])cc1 — remaining activity (murC; enzyme activity, inhibitor, absorbance; 100 µM): 95%
FC(F)(F)Oc1cccc(-c2cnc3ccc(-c4ccncc4)nn23)c1 — remaining binding (CDC42BPG; cell-free assay, competition with immobilised ligand; 5 µM): 18%
CNC(=O)CN1C(=O)Cc2c([nH]c3ccc(Br)cc23)-c2ccc(Cl)cc21 — inhibition (Trypanothione synthetase; enzyme activity, inhibitor, absorbance; 30 µM): 22.8%
Cc1cnc(Nc2ccc(OCCN3CCCC3)cc2)nc1Nc1cccc(S(=O)(=O)NC(C)(C)C)c1 — ΔTm (BRWD3; thermal stability, DSF; 10 µM): 0.58 °C
Cc1cccnc1C(=O)Nc1ccc(N2C(=O)c3ccccc3C2=O)c(Cl)c1 — Emax (Grm1; calcium signal, positive allosteric modulator; T-REx-293): 109%
N#Cc1ccc(COc2ccccc2C=NNS(=O)(=O)Cc2ccccc2F)cc1 — remaining activity (murC; enzyme activity, inhibitor, absorbance; 100 µM): 59%
CCN(Cc1ccccc1C(F)(F)F)C(=O)C1CCN(S(=O)(=O)c2ccc3[nH]ncc3c2)CC1 — inhibition (B1 bradykinin receptor (BDKRB1, Homo sapiens, UniProt P46663); ligand displacement, radioligand; 10 µM): 8%
COc1cc(I)c2[nH]cc(CCNC(C)=O)c2c1 — Emax (MTNR1A; GTPγS binding, agonist, radiometric; cell membranes): 39%
NCCCCNC(=O)CN1C(=O)Cc2c([nH]c3ccc(Br)cc23)-c2ccc(Cl)cc21 — inhibition (Trypanothione synthetase; enzyme activity, inhibitor, absorbance; 30 µM): 6.7%
O=C(Nc1ccc(N2C(=O)c3ccccc3C2=O)c(Cl)c1)c1ncccc1O — Emax (Grm1; calcium signal, positive allosteric modulator; T-REx-293): 105%
CN1CCN(CCNC(=O)CN2C(=O)Cc3c([nH]c4ccc(Br)cc34)-c3ccc(Cl)cc32)CC1 — inhibition (Trypanothione synthetase; enzyme activity, inhibitor, absorbance; 30 µM): 16.8%
Cc1nn(CC(F)(F)F)cc1Nc1ncc(Br)c(NCCCNC(=O)C2CCC2)n1 — remaining activity (BMP2K; enzyme activity, inhibitor, radiometric; 1 µM): 19%
O=C(Nc1ccc(S(=O)(=O)N2CCC(Cl)CC2)cc1)c1ccc([N+](=O)[O-])o1 — inhibition (MTNR1A; ligand displacement, radioligand; 10 µM): 8%
O=C(Cc1ccc2c(c1)OCO2)Oc1ccccc1C=NNS(=O)(=O)c1ccc2ccccc2c1 — remaining activity (murC; enzyme activity, inhibitor, absorbance; 100 µM): 57%
COc1ccc2ncn(CCNC(C)=O)c2c1 — Emax (MTNR1A; β-arrestin recruitment, agonist; CHO-K1; 90 min): 92%
Cc1nn(CC(F)(F)F)cc1Nc1ncc(Br)c(NCCc2cnc[nH]2)n1 — remaining activity (BMP2K; enzyme activity, inhibitor, radiometric; 1 µM): 47%
O=C(Nc1ccc(C=NNS(=O)(=O)c2ccc3ccccc3c2)cc1)c1ccccc1 — remaining activity (murC; enzyme activity, inhibitor, absorbance; 100 µM): 97%
NS(=O)(=O)c1ccc(CNc2nc(Nc3cccc(NC(=O)N4CCCC4)c3)ncc2C2CC2)cc1 — remaining activity (BMP2K; enzyme activity, inhibitor, radiometric; 1 µM): 64%
COc1cc2c(CCNC(C)=O)c(I)[nH]c2cc1[N+](=O)[O-] — Emax (MTNR1A; cAMP, agonist, TR-FRET; CHO-K1; 20 min): 92%
O=C(CN1C(=O)Cc2c([nH]c3ccc(Br)cc23)-c2ccc(Cl)cc21)N1CCCCC1 — inhibition (Trypanothione synthetase; enzyme activity, inhibitor, absorbance; 30 µM): 7.1%
Oc1ccc(-c2nc(-c3ccncc3)c(-c3ccc(F)cc3)[nH]2)cc1 — ΔTm (BRWD3; thermal stability, DSF; 10 µM): 0.66 °C
O=C(Nc1ccc(C=NNS(=O)(=O)c2ccc3ccccc3c2)cc1)c1cc([N+](=O)[O-])cc([N+](=O)[O-])c1 — remaining activity (murC; enzyme activity, inhibitor, absorbance; 100 µM): 72%
Cc1cc2c(cc1N1C(=O)c3cccc4c(Cl)ccc(c34)C1=O)n(C)c(=O)n2C — ΔTm (BRWD3; thermal stability, DSF; 10 µM): -0.5 °C
COc1ccc2[nH]cc(CCNC(C)=O)c2c1I — Emax (MTNR1A; cAMP, agonist, TR-FRET; CHO-K1; 20 min): 90%
Cc1nn(CC(F)(F)F)cc1Nc1ncc(C2CC2)c(NCCc2c[nH]cn2)n1 — remaining activity (BMP2K; enzyme activity, inhibitor, radiometric; 1 µM): 96%
Nc1ncnc2occ(-c3ccc(NC(=O)Nc4cc(C(F)(F)F)ccc4F)cc3)c12 — remaining signal (Receptor-type tyrosine-protein kinase FLT3 (FLT3, Homo sapiens, UniProt P36888, N841I); cell-free assay, inhibitor; 20 µM): 0.75%
c1cc(CN2CCOCC2)cc(Nc2ncc(C3CC3)c(NCCc3c[nH]cn3)n2)c1 — remaining activity (BMP2K; enzyme activity, inhibitor, radiometric; 1 µM): 18%
COc1ccc2cccc(CCNC(C)=O)c2c1 — Emax (MTNR1A; β-arrestin recruitment, agonist; CHO-K1; 90 min): 96%
Cc1ccc(C(=O)Nc2ccc(CN3CCN(C)CC3)c(C(F)(F)F)c2)cc1C#Cc1cnc2cccnn12 — remaining signal (CDC42BPG; cell-free assay; 23.5 nM): 100%
CCCOc1ccc(OC)c(F)c1C(=O)c1ccc(C(=O)N[C@@H]2CNC[C@H]2NC(=O)c2ccc3[nH]ncc3c2)cc1 — remaining activity (Rho-associated protein kinase 2 (ROCK2, Homo sapiens, UniProt O75116); enzyme activity, inhibitor; 0.1 µM): 25%
CCc1ccc2scc(CCNC(C)=O)c2c1 — Emax (MTNR1A; β-arrestin recruitment, agonist; CHO-K1; 90 min): 75%
COc1cc(NC(C)=O)c(Cl)cc1C(=O)Nc1nccs1 — inhibition (HTR2C; ligand displacement, radioligand; 10 µM): 48.8%
COc1cc2c(CCNC(C)=O)c[nH]c2cc1I — Emax (MTNR1A; cAMP, agonist, TR-FRET; CHO-K1; 20 min): 98%
O=C(c1ccc(Cl)cc1)N(Cc1ccccc1)C1CCCCC1 — inhibition (HTR2C; ligand displacement, radioligand; 10 µM): -5.5%
